Results from PubChem BioAssay AID624467 (The Scripps Research Institute Molecular Screening Center, 2012).
Where “and” joins values, the source holds several entries; their conditions need not be identical. Identical values can stand only once. The campaign covered roughly 360,000 compounds. About 3,600 (1%) were called active. The entries come from a sample that favours actives as a whole. Unmarked numbers belong to inactive results.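 How the source made its calls: active means activation above the mean activation of all test compounds in the run plus 3 SD (cut at about 38% in these data); inactive means the rest.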

These compounds were tested against Trace amine-associated receptor 1 (Homo sapiens) (UniProt Q96RJ0) (assay: human TAAR1 agonists, primary screen, Fluo-8 calcium fluorescence, CHO RD-HGA16 cells (AID 624467)). Settings: CHO RD-HGA16 TAAR1, Fluo-8 calcium fluorescence; at 3 µM; active compounds read high; vehicle wells 0%, saturating PEA agonist 100%.
Chain of Trace amine-associated receptor 1 (Homo sapiens) (Q96RJ0 whole entry, looked up): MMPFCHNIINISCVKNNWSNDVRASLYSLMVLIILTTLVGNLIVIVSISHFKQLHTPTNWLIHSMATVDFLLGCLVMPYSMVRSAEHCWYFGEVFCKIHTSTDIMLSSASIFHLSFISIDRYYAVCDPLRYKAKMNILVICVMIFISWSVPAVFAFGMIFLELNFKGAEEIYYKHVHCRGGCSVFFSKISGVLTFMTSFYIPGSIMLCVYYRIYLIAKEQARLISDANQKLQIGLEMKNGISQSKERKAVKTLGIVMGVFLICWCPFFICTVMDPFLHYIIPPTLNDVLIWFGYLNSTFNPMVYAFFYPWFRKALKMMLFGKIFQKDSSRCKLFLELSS
Procedure, shortened: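 System: CHO-derived RD-HGA16 cells with stable Gα16 and human TAAR1 / Times: 17-24 h plating, Fluo-8 75 min 37 °C, 30 min RT / Technique: calcium-sensitive Fluo-8 signal, excitation 470-495, emission 515-575 nm / Measure: % activation relative to PEA EC100 response / Benchmarks: DMSO and PEA EC100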
Compound Cc1nc2ccccc2c(C)c1C(=O)c1ccc(F)cc1 has an activation of 12.1%.
In the case of CC(=O)c1ccc(N2CCN(C(=O)c3ccc(Cl)c(S(=O)(=O)NC4CC4)c3)CC2)c(F)c1, the activation is reported as 5.24%.
Nc1[nH]c(C(=O)c2ccc(Br)cc2)c(-c2ccc3c(c2)OCO3)c1C(=O)NCCc1c[nH]c2ccccc12 was tested, and the activation was 6.41%.
Work on O=S(=O)(NCCc1ccccn1)c1cc(Cl)cc(Cl)c1O yielded an activation of 3.97%.
Work on COc1ccc(NC(=O)C2C3CCC(O3)C2C(=O)O)cc1OC (stereo not drawn) yielded an activation of 2.71%.
NC(=O)C1=C[C@H](c2csc3ccccc23)C[C@H](OCc2ccc(CO)cc2)O1 was tested, and the activation was 60.3% (active).
O=C(NCCOc1ccccc1F)Nc1ccc(Br)cc1 was tested, and the activation was 12%.
C[C@@H]1CN([C@@H](C)CO)S(=O)(=O)c2ccc(C#Cc3cccc(F)c3)cc2O[C@H]1CN(C)S(=O)(=O)c1cn(C)cn1 gave an activation of 20.9%.
For Nc1cc(OC(=O)c2ccccc2Br)nn1S(=O)(=O)c1ccccc1, the activation was 78% (active).
CC1CCc2sc(C(=O)N/N=C/C3CCCCC3)cc2C1 (stereo not drawn) gave an activation of 5.23%.
Compound Cc1ccc2nc(CN(C)C(=O)[C@@H](Cc3ccccc3)NC(=O)[C@H]3O[C@@H](n4ccc(=O)[nH]c4=O)[C@H](O)[C@@H]3O)[nH]c2c1 has an activation of 1.15%.
Nc1nc2c(ncn2[C@@H]2O[C@H](C(=O)N[C@@H](Cc3ccccc3)C(=O)NCc3ccccc3)[C@@H](O)[C@H]2O)c(=O)[nH]1 gave an activation of 5.02%.
Compound CSc1ccc(-c2c(C#N)c(N)nc3c2c(C)nn3-c2ccccc2)cc1 has an activation of 8.14%.
CC[C@H](C)[C@H]1CNC(=O)C(=O)N1CC1CCN(CCc2ccc(OC)c(OC)c2)CC1 showed an activation of -0.17%.
O=C(CSc1nc(-c2ccco2)cc(C(F)(F)F)n1)N1CCc2ccccc2C1 showed an activation of 19.4%.
O=[N+]([O-])c1ccccc1OCCCCN1CCCCC1 showed an activation of 7.82%.
With COc1ccc(NC(=O)C(=O)NCC(c2ccco2)N2CCc3ccccc3C2)cc1 (stereo not drawn) the activation was 62.3% (active).
CCC(C)NC(=O)c1ccc(NC(=O)CC2SC(N3CCCCC3)=NC2=O)cc1 (stereo not drawn) gave an activation of 1.77%.
CN1C(=O)/C(=N/OC(=O)c2ccccc2Br)c2ccccc21 was tested, and the activation was 2.86%.
For C#CCOc1ccc(/C=C2/C(=O)ON=C2C)cc1OCC, the activation was 26.1%.
CC(C)c1c(C(=O)N/N=C/c2ccccc2C(=O)O)nnn1-c1nonc1N was tested, and the activation was 2.66%.
In the case of CCc1nn(CCCN2CCN(c3cccc(Cl)c3)CC2)c(=O)n1CCOc1ccccc1, the activation is reported as 5.08% and 3.96%.
With CN(C)c1ccc(/C=C2\NC(=S)N(Cc3ccccc3)C2=O)cc1 the activation was 81.4% (active).
CC1(c2ccc(Cl)cc2)NC(=O)N(CC(=O)c2ccc3c(c2)OCO3)C1=O (stereo not drawn) was tested, and the activation was 48.4% (active).
Compound C=CCOC(=O)C1=C[C@H](c2ccc(Br)cc2)C[C@H](OCCCCO)O1 has an activation of 8.86%.
CCc1ccc(NC(=O)Nc2ccncc2)cc1 gave an activation of 30.2%.
Cc1ccc2nc(-c3ccc(CN4CCC(n5cc(-c6ccccc6)[nH]c5=O)CC4)cc3)c(-c3ccccc3)nc2c1 gave an activation of 1.53%.
Cc1ccc(C)c(CN2CCC(CNC(=O)C3CCCN(c4ncnc5c4nc4n5CCCCC4)C3)CC2)c1 (stereo not drawn) showed an activation of -0.04%.
With CSc1ccc(NC(=O)N2CC(C)OC(C)C2)cc1 (stereo not drawn) the activation was 6.32%.
Work on COc1cc(OC)cc(C(=O)NCC(=O)OCC(=O)NC(C)CCc2ccccc2)c1 (stereo not drawn) yielded an activation of 4.34%.
Compound CCN(CCN(C)C)C(=O)c1ccc2nc(C)c(N(C)C(=O)CCc3ccccc3)n2c1 has an activation of 1.46%.
COc1cc2c(cc1OC)CN(C(C)C(=O)Nc1cccc(S(=O)(=O)N3CCOCC3)c1)CC2 (stereo not drawn) gave an activation of 0.59%.
O=C1N[C@@H](c2ccccc2)COC(=O)[C@H](Cc2ccc(F)cc2)C/C=C\C[C@@H]1CC(=O)N(CCO)Cc1ccccc1 gave an activation of 18.8%.
With O=C(CN(c1cccc(Cl)c1)S(=O)(=O)c1ccccc1)NN=C1CCCC1 the activation was -0.99%.
For O=C(CCCN=C1NS(=O)(=O)c2ccccc21)OCC(=O)c1ccc(F)c(F)c1, the activation was 86.8% (active).
For Cc1ccc(NC(=O)Cn2sc3ccccc3c2=O)cc1, the activation was 37.5% (active).
In the case of COCc1cc(N2CCN(C(=O)OC(C)(C)C)C[C@@H]2C)ccc1N1CCN(Cc2ccccc2)[C@H](C)C1, the activation is reported as -1.74%.
Cc1ccc(OCC(=O)Nc2ccc(C(=O)O)cc2NC(=O)COc2ccc(C)c(C)c2)cc1C gave an activation of 3.56%.
CC(=NNC(N)=O)c1ccc(Cl)c(-n2cccc2)c1 gave an activation of 0.51%.
In the case of COc1ccccc1CCNS(=O)(=O)c1cn(C)nc1C, the activation is reported as 4.37%.
For CN1C(=O)C2CC(O)C(SC3CC4C(=O)N(C)C(=O)C4CC3O)CC2C1=O (stereo not drawn), the activation was -0.78%.
For O=C(NC1CCCC1)c1cc(-c2ccccc2)on1, the activation was 2.47%.
CN(C(=O)CN1C(=O)NC(C)(CCc2ccccc2)C1=O)c1ccccc1 (stereo not drawn) gave an activation of 1.03%.
In the case of CC1(C)CC(=O)C(C=NCCC2=CCCCC2)=C(O)C1, the activation is reported as 20.1%.
COC1=CCC2([N+](=O)[O-])CN(CC(=O)O)CC1([N+](=O)[O-])C2 (stereo not drawn) showed an activation of 1.51%.
Work on C[C@H](O)[C@@H]1C(=O)N2CCc3c([nH]c4ccccc34)[C@@H]2C[C@@H]1N(C)C(=O)Nc1ccc(F)cc1 yielded an activation of 9.88%.
For COc1ccc2[nH]c(=O)c(CN(Cc3nnnn3CCc3ccccc3)CC3CCCO3)cc2c1 (stereo not drawn), the activation was 11.8%.
In the case of Cn1c(=O)c(=O)n(C)c2cc(S(=O)(=O)NCCc3ccccc3)ccc21, the activation is reported as 82.3% (active).
Work on CC1CCCCC1NC(=O)CSc1nnc(N)s1 (stereo not drawn) yielded an activation of 9.77%.
In the case of O=C1Nc2ccccc2C1=NN=Cc1ccco1, the activation is reported as 0.51%.
CCCCCCCCN1C(=O)[C@@H](CC(=O)NCCCC)C[C@@]2(C(=O)OC)C1=C[C@H](C(C)(C)C)O[C@@H]2C showed an activation of -1.86%.
Work on NC1=NC(c2ccc([N+](=O)[O-])cc2)N(c2ccc(F)cc2)C(N)=N1 (stereo not drawn) yielded an activation of 2.32%.
In the case of Cc1nc(C(=O)NCc2ccccc2)sc1C1(C)CC(c2cccnc2)=NO1 (stereo not drawn), the activation is reported as 57.5% (active).
Cc1ccc2oc(=O)ccc2c1 gave an activation of 0.04%.
In the case of O=[N+]([O-])c1cc(Cl)cc(/C=N/NC(=S)Nc2cc(S(=O)(=O)N3CCOCC3)ccc2Cl)c1O, the activation is reported as 0.47%.
Cc1ccc(Cl)cc1N1CCN(C(=O)c2cccc3c(=O)c(C)c(-c4ccccc4)oc23)CC1 was tested, and the activation was 78% (active).
With O=[N+]([O-])c1cc(S(=O)(=O)NCCc2ccccn2)ccc1Cl the activation was 68.6% (active).
With O=C1CC(c2ccccc2)CC(O)=C1C=NCCN1CCOCC1 (stereo not drawn) the activation was 2.73%.
O=S1(=O)c2c(cccc2N2CCCC2)O[C@H](COCc2ccccc2)CN1C1CC1 showed an activation of 0.87%.
CC1CCc2sc3nc(N4CCN(CCO)CC4)n4ncnc4c3c2C1 (stereo not drawn) showed an activation of 13.3%.
CC(C)(C)NCc1cc(Br)ccc1OC1CCCC1 showed an activation of 1.46%.
With O=C(c1noc2c1CCCC2)N1CCc2ccccc2C1 the activation was 54.6% (active).
With CN1C(=O)CN2CCc3ccccc3C2c2cc(Cl)ccc21 (stereo not drawn) the activation was 3.95%.
Compound COc1ccc(CCNC(=O)COC(=O)c2cc(=O)c3ccccc3o2)cc1 has an activation of 17.5%.
Compound COc1ccc(C(=O)N2CCCCC2c2cc(C(=O)Nc3ccccc3)no2)cc1 (stereo not drawn) has an activation of -0.19%.
In the case of CCC(C(=O)OCC(=O)Nc1c(Cl)cc(Cl)cc1Cl)c1ccccc1 (stereo not drawn), the activation is reported as 8.86%.
COc1ccc(CNCCCn2cnc3c(OCc4ccccc4)ncnc32)cc1 was tested, and the activation was 2.67%.
For N#Cc1cccc(C(=O)NCC2CCN(C(=O)C(=O)c3cc4ccccc4o3)CC2)c1, the activation was 2.73%.
In the case of c1ccc2c(c1)C(=NC1CCCCC1)NC2=NC1CCCCC1, the activation is reported as 83.2% (active).
Work on CC(C)[C@H](NC(=O)N1CCn2c1nc1ccccc12)C(=O)NCc1ccc2c(c1)OCO2 yielded an activation of 3.58%.
For NC(Cc1ccc(F)cc1)c1csc(Nc2nncc3ccccc23)n1 (stereo not drawn), the activation was 35.4%.
In the case of Cc1ccc(C2(C)NC(=O)N(CC(=O)N3CC(=O)Nc4ccccc43)C2=O)cc1 (stereo not drawn), the activation is reported as 1.06%.
Compound O=C(O)C1C2C=CC(O2)C1C(=O)Nc1ccccn1 (stereo not drawn) has an activation of 2.36%.
Cc1nc2ccccc2n1CC(=O)N/N=C/c1cccs1 was tested, and the activation was 41% (active).
Work on CC1(C)CC(=O)C=C(c2ccccc2CO)C1=O yielded an activation of 0.98%.
Compound CC(=O)C(CC(=O)N1CCCC1)C(=O)Nc1ccc(Cl)cc1 (stereo not drawn) has an activation of 7.47%.
With Nc1cccc2c1C(=O)N(Cc1nnc(-c3ccccc3Br)o1)C2=O the activation was 75.4% (active).
For COc1cccc(CNC(=O)[C@H]2CCCN2C(=O)[C@H]2CCCN2C(=O)c2cc(F)cc(F)c2)c1, the activation was 2.08%.
With COc1ccc(NC(=S)N2CCc3cc(OC)c(OC)cc3C2)cc1 the activation was 2.44%.
For COc1cccc(CNc2nc(NCc3ccccc3OC)nc3ccsc23)c1, the activation was 3.04%.
With O=C(C(=O)N1CCC(CNC(=O)c2cccnc2Cl)CC1)c1cccs1 the activation was 1.11%.
In the case of Cc1ccc(OC(=O)c2cncc(Br)c2)c(C)c1, the activation is reported as 6.31%.
Compound Nc1cc(=O)n(Cc2ccccc2)c(=O)n1Cc1ccccc1 has an activation of 1.88%.
Cc1ccc(Cn2c(C)c(C(=O)NCc3ccccc3C(F)(F)F)sc2=O)cc1 was tested, and the activation was 0.22%.
In the case of CCCNC(=O)CCc1c(C)nc2c(c(C)nn2-c2ccccc2)c1C, the activation is reported as 1.73%.
Work on Cc1c([N+](=O)[O-])c(N)nn1C yielded an activation of 2.61%.
In the case of CC(=O)Oc1ccc(Cn2c(C)c(C(=O)NCc3ccc(C#N)cc3)sc2=O)cc1, the activation is reported as 140% (active).
Work on CC/C(=C(/c1ccccc1)c1ccc(OCC[N+](C)(C)C)cc1)c1ccccc1 yielded an activation of 13.5%.
